inhibition, IC50 and Ratio data for six molecules are collected here from ChEMBL document CHEMBL3621189, “Identification of non-peptidic cysteine reactive fragments as inhibitors of cysteine protease rhodesain” (Bioorg Med Chem Lett, 2015).

The target in assay [1] is Rhodesain (Trypanosoma brucei rhodesiense) (UniProt Q95PM0). The assay is described as follows: Inhibition of Trypanosoma brucei rhodesiense Rhodesain expressed in Pichia pastoris using Z-Phe-Arg-AMC as substrate at 10 uM preincubated for 30 mins followed by substrate addition by fluorescence assay relative to control. A digest of the protocol:
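Single-concentration enzymatic screen of a 200-member cysteine-reactive electrophilic fragment library at 10 μM against rhodesain, scored as percent inhibition. Actives were retested at 10 μM in a confirmatory enzymatic assay.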

The target is the same in assay [2]. As to the kind of experiment: Time-dependent inhibition of Trypanosoma brucei rhodesiense Rhodesain expressed in Pichia pastoris using Z-Phe-Arg-AMC as substrate assessed as ratio of Kinact to Ki preincubated for 30 mins followed by substrate addition measured for 7 mins by fluorescence assay.
Assay [3] deals with Trypanosoma brucei brucei. As to the kind of experiment: Antitrypanosomal activity against Trypanosoma brucei brucei 427 assessed as growth inhibition after 24 hrs by Alamar Blue assay. To be noted: Trypanosoma brucei, 427, 24 h. The assay is classed as functional, organism-based.
The test system of assay [4] is HepG2. As to the kind of experiment: Cytotoxicity against human HepG2 cells after 72 hrs by MTT assay. To be noted: HepG2, 72 h. The assay is classed as cell-based.

Active and inactive are the calls of the source. The calls are words filed in the database; no cut-off is given here.

Rhodesain (Trypanosoma brucei rhodesiense), sequence (Q95PM0 1-450): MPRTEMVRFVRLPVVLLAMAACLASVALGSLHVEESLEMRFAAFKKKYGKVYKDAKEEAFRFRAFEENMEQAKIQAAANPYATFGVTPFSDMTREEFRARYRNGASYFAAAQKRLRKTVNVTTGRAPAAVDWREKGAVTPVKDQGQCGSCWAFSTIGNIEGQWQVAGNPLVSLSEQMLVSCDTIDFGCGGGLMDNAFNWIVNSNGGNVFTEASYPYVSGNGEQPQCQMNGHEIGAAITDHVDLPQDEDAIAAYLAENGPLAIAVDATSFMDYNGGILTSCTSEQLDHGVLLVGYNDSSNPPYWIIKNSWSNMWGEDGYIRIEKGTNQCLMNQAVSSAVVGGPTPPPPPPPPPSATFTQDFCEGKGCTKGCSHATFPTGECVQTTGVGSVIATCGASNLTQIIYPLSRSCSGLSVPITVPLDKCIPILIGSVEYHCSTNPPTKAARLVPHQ

Consider `COC(=O)/C=C/CNC(=O)C1CCN(C(=O)CC(C)C)CC1`, for which the inhibition in assay [1] was < 40%. In addition, the inhibition result in assay [2] is “inactive”. In addition, the IC50 was > 50 µM in assay [3] and > 150 µM in assay [4].
Consider `CC(C)CC(=O)N1CCC(C(=O)NC/C=C/S(C)(=O)=O)CC1`, for which, in assay [1], the inhibition is < 40%. In addition, in assay [2], the inhibition entry was “inactive”. The results for the IC50 in assay [3] and in assay [4] were > 50 µM and > 150 µM, respectively.
Consider `COC(=O)/C=C/CNC(=O)c1sc(-c2ccccc2F)nc1C`, for which the Ratio in assay [2] was found to be 18.3 M⁻¹ s⁻¹. Moreover, the IC50 was 30.3 µM in assay [3] and > 150 µM in assay [4].
Turning to `Cc1nc(-c2ccccc2F)sc1C(=O)NC/C=C/S(C)(=O)=O`, the inhibition in assay [1] was < 40%. Further, in assay [2], the Ratio amounted to 3.47 M⁻¹ s⁻¹. The IC50 in assay [3] worked out at 30.2 µM; in assay [4] it was 69 µM.
With `Cc1ccc(-c2cc(C(=O)NC/C=C/S(C)(=O)=O)no2)cc1`, the inhibition in assay [1] was < 40%. In assay [2], the inhibition result was “inactive”. The concentration for half-maximal inhibition (IC50) is 29.5 µM in assay [3] and 76 µM in assay [4].
Regarding `COC(=O)/C=C/CNC(=O)c1cc(-c2ccc(C)cc2)on1`, in assay [2], the Ratio worked out at 13.2 M⁻¹ s⁻¹. Also, the IC50 in assay [3] is 43.4 µM; in assay [4], > 150 µM.
